The values that follow come from paper PMC6089849 (Acta Pharmaceutica Sinica. B, 2018).

pIC50: −log10 of the molar value. “And” between values parts separate entries of the source, which are not always exact repeats. Equal entries are not always repeated. A value given as a limit tells only on which side of the number the result lay.

For one data set, the target named is PDE9A2 (Homo sapiens, UniProt O76083). Briefly: In vitro bioassay for inhibition of PDE9. The data set is classed as biochemical. The note with it: for pIC50: IC50 against PDE9, mean of three independent determinations.
Sequence of PDE9A2 (O76083 1-533 isoform O76083-2): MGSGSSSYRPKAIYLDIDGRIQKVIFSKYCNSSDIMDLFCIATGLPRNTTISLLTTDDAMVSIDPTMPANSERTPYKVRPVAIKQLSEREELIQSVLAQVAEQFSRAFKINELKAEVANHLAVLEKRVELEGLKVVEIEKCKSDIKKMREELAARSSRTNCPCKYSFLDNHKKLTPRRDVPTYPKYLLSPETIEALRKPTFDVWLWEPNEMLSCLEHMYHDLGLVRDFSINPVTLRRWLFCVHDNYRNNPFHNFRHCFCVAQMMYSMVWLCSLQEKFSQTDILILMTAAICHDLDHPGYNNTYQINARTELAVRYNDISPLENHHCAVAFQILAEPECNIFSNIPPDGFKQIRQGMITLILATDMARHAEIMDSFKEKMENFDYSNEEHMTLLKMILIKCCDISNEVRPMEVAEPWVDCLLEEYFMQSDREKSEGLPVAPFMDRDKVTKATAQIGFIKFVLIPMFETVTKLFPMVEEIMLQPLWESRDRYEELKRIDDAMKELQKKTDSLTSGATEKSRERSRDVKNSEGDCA
Data set [1] is described as follows: In vitro cell viability assay. The data set is classed as cell-based. To be noted: human, SH-SY5Y cells. Summed up: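 SH-SY5Y cells seeded at 5 × 10^3 per well and allowed 24 h before test compound addition at 10, 20, 40, 60, 80 and 100 μmol/L. After 48 h exposure, MTT was added for 4 h at 37 °C. Formazan was dissolved in DMSO, and absorbance was read at 570 nm.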

For orientation: pIC50 means the IC50 on a negative log10 scale, so that one unit is a factor of ten. Low readings indicate a high IC50, high ones a low IC50. A word on the viability: it is a read-out of living cells in per cent, often relative to untreated cells. Lower therefore signals a greater loss of cells. As to `COc1cc(/C=C2\SC(=O)NC2=O)cc(F)c1OCCNc1nc2c(cnn2C2CCCC2)c(=O)[nH]1` [Compound 11c, (Z)-5-(4-(2-((1-Cyclopentyl-4-oxo-4,5-dihydro-1H-pyrazolo[3,4-d]pyrimidin-6-yl)amino)ethoxy)-3-fluoro-5-methoxybenzylidene)thiazolidine-2,4-dione], at PDE9A2, the pIC50 is > 8.30 and 8.48. In data set [1], this molecule had a viability at 48 h, 40 μmol/L of 84% and a viability at 48 h, 100 μmol/L of 57%.

As to `CN(CCOc1ccc(CC2SC(=O)NC2=O)cc1)c1ccccn1` (centres unmarked) [Rosiglitazone, reference compound], the “inhibition against PDE9A” value on PDE9A2 (at the concentration of 5 mmol/L) was “no inhibition”.

On PDE9A2, `C[C@@H](COc1ccc(CC2SC(=O)NC2=O)cc1)Nc1nc2c(cnn2C2CCCC2)c(=O)[nH]1` (stereo partly drawn) [Compound 15, 5-(4-((S)-2-((1-Cyclopentyl-4-oxo-4,5-dihydro-1H-pyrazolo[3,4-d]pyrimidin-6-yl)amino)propoxy)benzyl)thiazolidine-2,4-dione] had a pIC50 of 7.01.

With `COc1cc(CC2SC(=O)NC2=O)cc(F)c1OCCNc1nc2c(cnn2C2CCCC2)c(=O)[nH]1` (centres unmarked) [Compound 14c, 5-(4-(2-((1-Cyclopentyl-4-oxo-4,5-dihydro-1H-pyrazolo[3,4-d]pyrimidin-6-yl)amino)ethoxy)-3-fluoro-5-methoxybenzyl)thiazolidine-2,4-dione], at PDE9A2, the pIC50 is > 8.30 and 8.38. Besides, in data set [1], the viability at 48 h, 40 μmol/L was 93% and the viability at 48 h, 100 μmol/L amounted to 62%.

On PDE9A2, `O=C1NC(=O)/C(=C/c2ccc(OCCNc3nc4c(cnn4C4CCCC4)c(=O)[nH]3)c(F)c2)S1` [Compound 11a, (Z)-5-(4-(2-((1-Cyclopentyl-4-oxo-4,5-dihydro-1H-pyrazolo[3,4-d]pyrimidin-6-yl)amino)ethoxy)-3-fluorobenzylidene)thiazolidine-2,4-dione] had a pIC50 above 8.30. In addition, the “fold more potent than PF-04447943 (PDE9 IC50)” value at PDE9A2 (vs PF-04447943) is recorded as 8 fold. Besides, on PDE9A2 (vs compound 5b), the “fold increase of IC50 potency compared with compound 5b” value is on record as 20 fold. Moreover, in data set [1], the viability at 48 h, 40 μmol/L stood at 55% and the viability at 48 h, 100 μmol/L was found to be 34%.

`COc1cc(/C=C2\SC(=O)NC2=O)ccc1OCCNc1nc2c(cnn2C2CCCC2)c(=O)[nH]1` [Compound 11d, (Z)-5-(4-(2-((1-Cyclopentyl-4-oxo-4,5-dihydro-1H-pyrazolo[3,4-d]pyrimidin-6-yl)amino)ethoxy)-3-methoxybenzylidene)thiazolidine-2,4-dione]: the pIC50 against PDE9A2 was 7.12.

As for `O=C1NC(=O)C(Cc2ccc(OCCNc3nc4c(cnn4C4CCCC4)c(=O)[nH]3)c(F)c2)S1` (centres unmarked) [Compound 14a, 5-(4-(2-((1-Cyclopentyl-4-oxo-4,5-dihydro-1H-pyrazolo[3,4-d]pyrimidin-6-yl)amino)ethoxy)-3-fluorobenzyl)thiazolidine-2,4-dione], the pIC50 against PDE9A2 was > 8.30 and 8.46. In data set [1], this molecule registered a viability at 48 h, 40 μmol/L of 82% and a viability at 48 h, 100 μmol/L of 52%.
